Hits are enriched below; roughly 1.8% of the tested compounds scored in any of these assays.
SUMO HTRF inh: SUMOylation inhibition | P63279 | HTRF SUMOylation assay, SAE1/SAE2 + UBC9, in vitro | inhibition, % at 35 µM | 290,000 compounds, 0.36% hits | AID 2006; in the data active = inhibition above about 50%, passing the limit was not always enough; inconclusive = no clear call, values can overlap the other calls
PABP polyA inh: PABP-poly(A) binding inhibition | PABP-poly(A) RNA binding, fluorescence polarization | calls only at 35 µM | P11940 | 290,000 compounds, 1% hits;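 note: calls also rest on retests at 20 µM and on dose response follow-up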
eIF4H FP inh: inhibitors of RNA binding by human eIF4H | 290,000 compounds, 0.94% hits | inhibition, % at 35 µM | eIF4H fluorescence polarization binding assay;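 note: calls also rest on retests at 20 µM and on dose response follow-up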
core dimer inh: blocks dimerization of HCV core protein; TR-FRET GST/Flag-core106 dimerization, 1536-well; inhibition, % at 5 µM; 300,000 compounds, 0.33% hits; AID 1899;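 active = inhibition above the mean of all tested compounds plus 3 SD, set per screening campaign, cut at about 45% in these data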
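test system = GST/Flag-tagged HCV core106 proteins | probe or stimulus = Eu donor and XL665 acceptor anti-tag antibodies | times = compound-protein-antibody incubation 4 h at 22.5 °C | signal = TR-FRET, excitation 340 nm, emission 617 and 671 nm | measure = percent inhibition of core106 dimerization signal | controls = wells lacking GST-core106 and wells with excess unlabelled core106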
eIF4E-4G inh: blocks eIF4E binding to eIF4G; TR-FRET eIF4E-eIF4GI(517-606) binding, 2 h; P63073+Q04637; inhibition, % at 21.7 µM; 220,000 compounds, 0.37% hits;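 active = inhibition above about 30%, limit read from the data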;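 note: 0% = full FRET control wells and 100% = background wells lacking eIF4GI fragment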
PABP1 MLLE inh: blocks PAM2 peptide binding to the PABP1 MLLE domain; GST-MLLE / FITC-PAM2 fluorescence polarization; inhibition, % at 20 µM; 360,000 compounds, 0.36% hits; AID 588489; in the data active = inhibition above about 35%, passing the limit was not always enough;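 note: plate controls were DMSO wells with GST-MLLE for no effect and wells lacking GST-MLLE protein for full effect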
* marks the source's active call; other numbers are inactive results; i = inactive; ? = inconclusive; . = no result shown; + = active, no number. Unless noted, the rule behind the calls is not given here.

SMILES	SUMO HTRF inh	PABP polyA inh	eIF4H FP inh	core dimer inh	eIF4E-4G inh	PABP1 MLLE inh
Cn1c(CNc2ccccc2O)nc2ccccc21	-4	+	86*	-13	-3	2
COc1cccc(C2C(C#N)=C(N)OC3=C2C(=O)CC(c2ccco2)C3)c1OCc1ccc(F)cc1 (stereo not drawn)	-9	i	9	57*	-2	4
CC1=NN(c2ccc(C(=O)O)c(N)c2)C(=O)C1	79*	i	98*	-29	12	-1
O=c1c(Cc2ccccc2)c(O)ccn1C1CCCCCCC1	12	i	-14	2	-9	-2
CC1CN(C(=O)c2cccc(S(=O)(=O)Nc3ccc(Cl)cc3)c2)CC(C)O1 (stereo not drawn)	0	+	+	11	0	7
COc1ccc(CN2CCNC(=O)C2CC(=O)N(C)C2CCOCC2)cc1OC (stereo not drawn)	.	.	.	.	.	16
CCCCC(=O)Nc1nnc(SCC(=O)NCC2CCCO2)s1 (stereo not drawn)	.	.	.	5	.	5
COc1cc(OC)cc(C2=NCCN2)c1	-1	i	0	-5	1	-13
CC1CN(c2ccc(Oc3ccccc3)cc2)c2nc3c(c(=O)n(CC(N)=O)c(=O)n3C)n2C1 (stereo not drawn)	-20	i	-1	21	95*	-1
CCc1ccc(C(=O)CSc2ncn[nH]2)cc1	5	i	-6	0	32*	29
CC(=O)Nc1cccc(NC(=O)c2cc(-c3ccccn3)nc3ccc(Cl)cc23)c1	-2	+	52	-18	.	-3
Cc1cc(C)c(NC(=O)C2CCCN2CCOC(=O)c2cccc([N+](=O)[O-])c2)c(C)c1 (stereo not drawn)	-12	+	+	0	-1	10
CC1CCCN(c2nc3ccccc3nc2C(C#N)S(=O)(=O)c2cccs2)C1 (stereo not drawn)	25	i	35	13	11	51*
CCC1=NNc2cccc3c(OC)ccc1c23	59*	?	?	25	6	.
COc1cc(-c2[nH]ncc2CN2CCN(Cc3cccs3)CC2)cc(OC)c1OC	4	i	3	1	90*	1
COc1ccc(CCCC(=O)N/N=C/c2ccccc2OC)cc1	-5	+	+	-2	3	5
O=S1(=O)CC(N2CCN(CCO)CC2)CN1C1CCCCC1 (stereo not drawn)	.	.	.	.	.	2
CCOc1ccc(N2C(=O)C(Cl)=C(Nc3ccccc3O)C2=O)cc1	-5	i	11*	3	7	-5
CCc1ccc(NC(=O)CSc2nnc(C)c(=O)n2N)cc1	-7	i	-2	-7	.	12
O=C(Oc1coc(CSc2nnc(NC(=O)C3CC3)s2)cc1=O)c1c(F)cccc1F	5	i	32	8	0	9
O=C(/C=C/c1ccco1)N1CCc2ccccc21	21	i	18*	5	4	8
COC(=O)C(C)N1C(=O)S/C(=C\c2cc(C)n(-c3ccccn3)c2C)C1=O (stereo not drawn)	4	i	119	-1	3	-84
N#Cc1nc(-c2ccco2)oc1N1CCN(c2ccccc2)CC1	24	i	-13	5	3	3
Cc1cc(C)nc(SCNC(=O)c2ccccc2)n1	-28	i	3	-8	3	43*
CCNC(=S)N/N=C/c1ccc(OCC(=O)Nc2ccc(C)cc2)cc1	21	i	2	5	-5	27
SMILES	SUMO HTRF inh	PABP polyA inh	eIF4H FP inh	core dimer inh	eIF4E-4G inh	PABP1 MLLE inh
NS(=O)(=O)c1ccc(NNC(=O)c2sccc2Cl)cc1	5	i	4	0	-11	-25
COc1ccccc1C1CC(c2cccs2)=NN1C(=O)CCC(=O)O (stereo not drawn)	12	i	-12	17	.	-27
CCOC(=O)c1ccccc1NS(=O)(=O)c1ccc(OCC)cc1	-13	i	-1	-1	-5	-6
Oc1cccc2ccc(N3CCOCC3)nc12	10	i	-5	5	.	-4
NS(=O)(=O)c1ccc(NC(=O)c2ccc(S(=O)(=O)N3CCc4ccccc43)cc2)cc1	20	i	19	58*	-4	-12
CCC1(c2ccccc2)NC(=O)N(CC(=O)N(C)Cc2c(F)cccc2Cl)C1=O (stereo not drawn)	5	i	-25	-9	.	-14
N#Cc1c(NC(=O)c2ccccc2Cl)n(Cc2ccccc2)c2nc3ccccc3nc12	100*	i	-4	20	1	-14
CCO[C@@H]1OC(C(=O)O)=C[C@H](C)[C@H]1CCCO	-6	+	34	-1	-1	-6
COc1ccc2c3c(cccc13)C(=O)N(O)C2=O	1	i	95	15	-1	40*
CCN(CC)Cc1c(O)c(Cl)cc2c(C)c(C)c(=O)oc12	41	i	-4	-16	-13	1
Cc1cc2nc(-c3cccc(NC(=O)c4ccc(Br)o4)c3)oc2cc1C	-7	+	+	11	1	4
O=C(NCCc1ccccc1)C(=S)N1CCCCC1	-2	i	2	1	5	5
CCCCN1Cc2c(nc3cc(-c4ccco4)[nH]n3c2=O)C1=O	92*	+	88*	-7	2	3
Cc1cccc(NC(=S)NC(=O)c2cccs2)n1	3	i	1	2	5	41*
CSC1=N/C(=C\c2ccc(Br)o2)C(=O)S1	16	+	57*	34	12	0
CN=C1SC(CC(=O)Nc2ccc(F)cc2F)C(=O)N1/N=C/c1ccc(OC(F)F)c(OC)c1 (stereo not drawn)	-2	i	3	0	3	-3
CN(C)c1ccc(NC(=O)c2sc(SCC(=O)Nc3nccs3)nc2N)cc1	-16	i	2	-18	8	17
O=C(O)c1ccc(-n2cccc2/C=C2/NC(=O)N(c3ccccc3)C2=O)cc1	28	+	97*	-16	26	-41
O=C1Nc2ccccc2/C1=C/c1cccnc1	12	i	2	-4	-6	9
CCc1nc2ccc(C(=O)NCc3ccc4c(c3)OCO4)cn2c1N(C)CCC(C)C	.	.	.	.	.	-10
Cc1ccc(S(=O)(=O)N2C[C@H]3[C@H]4C(=O)N(C)C(=O)[C@H]4CC(=O)[C@H]3[C@@H]2c2ccccc2F)cc1	.	.	.	.	.	6

From PubChem
